From ChEMBL document CHEMBL5331128, “Alicyclic Ring Size Variation of 4-Phenyl-2-naphthoic Acid Derivatives as P2Y14 Receptor Antagonists” (J Med Chem, 2023)
The source made the active and inactive calls.

What was measured:
[1] = target: Cytochrome P450 2C9 (Homo sapiens, UniProt P11712); test: Inhibition of CYP2C9 (unknown origin); format: ADME
[2] = Stability in mouse plasma assessed as parent compound remaining at 1 uM and measured at 120 mins by LC-MS/MS analysis; format: ADME, cell-free; settings: 2 h
Procedure, shortened: (§1)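 Plasma from human, rat and mouse; percent parent remaining at 120 min.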

[3] = Stability in human plasma assessed as parent compound remaining at 1 uM and measured at 120 mins by LC-MS/MS analysis; format: ADME, cell-free; settings: 2 h; procedure, shortened: as §1
[4] = Cmax in Wistar rat plasma at 1 mg/kg, ip and measured upto 24 hrs; format: ADME, organism-based; parameters: time < 24 hrs, dose 1 mg/kg, route ip
[5] = tested on: Mus musculus; test: Anti-asthmatic activity against OVA/Aspergillus-sensitized protease-mediated C57BL/6J mouse model allergic asthma assessed as reduction in airway eosinophilia in BAL fluid at 10 mg/kg,ip followed by 0.5 hrs OVA challenge and measured after 48 hrs; format: functional, organism-based; settings: time 48.5 hrs
[6] = Acute toxicity in Wistar rat assessed as morbidity at 0.5 mg/kg, iv and measured upto 24 hrs; format: organism-based; settings: in vivo
Procedure, shortened: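 Male Wistar rats; single dose at 1, 3 or 10 mg/kg i.p., or 0.5 mg/kg i.v. Animals were watched for mortality and morbidity over the experimental period, in the course of a plasma pharmacokinetic study.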

[7] = tested on: Mus musculus; test: Anti-asthmatic activity against OVA/Aspergillus-sensitized protease-mediated C57BL/6J mouse model allergic asthma assessed as reduction in lymphocytes in BAL fluid at 10 mg/kg,ip followed by 0.5 hrs OVA challenge and measured after 48 hrs; format: functional, organism-based; settings: time 48.5 hrs
[8] = target: T1, P2Y purinoceptor 14 (Homo sapiens, UniProt Q15391); test: Displacement of fluorescent tracer 4-(4-(1-(4-(1-(6-(3-carboxylato-4-(3-iminio-3H-xanthen-9-yl)benzamido)hexyl)-4,5-dihydro-1H-pyrrol-3-yl)butyl)piperidin-1-ium-4-yl)phenyl)-7-(4-(trifluoromethyl)phenyl)-2-naphthoate from human P2Y14R stably expressed in CHO cells assessed as inhibition constant by flow cytometry; format: cell-based
T1 sequence (Q15391 whole entry): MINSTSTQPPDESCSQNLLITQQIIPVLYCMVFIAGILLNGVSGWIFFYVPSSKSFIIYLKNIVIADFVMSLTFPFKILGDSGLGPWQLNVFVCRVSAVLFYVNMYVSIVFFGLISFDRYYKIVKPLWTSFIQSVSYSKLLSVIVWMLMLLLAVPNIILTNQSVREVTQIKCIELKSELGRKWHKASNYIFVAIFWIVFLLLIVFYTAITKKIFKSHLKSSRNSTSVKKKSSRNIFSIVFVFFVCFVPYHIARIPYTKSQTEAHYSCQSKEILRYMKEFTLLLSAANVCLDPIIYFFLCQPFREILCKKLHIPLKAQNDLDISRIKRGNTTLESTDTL
Procedure, shortened: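 Whole-cell competitive binding: CHO cells expressing hP2Y14R (or HEK-293 cells expressing mP2Y14R) incubated with AlexaFluor488-labelled antagonist tracer at 20 nM.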

[9] = Microsomal stability in mouse liver microsomes assessed as half life; format: ADME, Microsome
[10] = tested on: Mus musculus; test: Antiallodynic activity in CCI surgery neuropathic pain Hsd:ICR mouse model assessed as reversal of mechano-allodynia by measuring paw withdrawal threshold at 10 micromol/kg,po and measured upto 6 hrs by von frey test; format: functional, organism-based; settings: dose 10.0 µmol/kg
Procedure, shortened: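 CCI neuropathic pain in adult male CD-1 mice. Single oral gavage dose of 10 μmol/kg on day 7 post-surgery. Vehicle 5% DMSO + 10% (Kolliphor HS 15:DMSO 5:95) in 0.5% methylcellulose, 0.2 mL. Von Frey paw withdrawal threshold on both hindpaws. Mean ± SD; two-way ANOVA with Dunnett's test.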

[11] = target: T2, P2Y purinoceptor 14 (Mus musculus, UniProt Q9ESG6); test: Displacement of fluorescent tracer 4-(4-(1-(4-(1-(6-(3-carboxylato-4-(3-iminio-3H-xanthen-9-yl)benzamido)hexyl)-4,5-dihydro-1H-pyrrol-3-yl)butyl)piperidin-1-ium-4-yl)phenyl)-7-(4-(trifluoromethyl)phenyl)-2-naphthoate from mouse P2Y14R stably expressed in human HEK293 cells by flow cytometry; format: cell-based
T2 sequence (Q9ESG6 whole entry): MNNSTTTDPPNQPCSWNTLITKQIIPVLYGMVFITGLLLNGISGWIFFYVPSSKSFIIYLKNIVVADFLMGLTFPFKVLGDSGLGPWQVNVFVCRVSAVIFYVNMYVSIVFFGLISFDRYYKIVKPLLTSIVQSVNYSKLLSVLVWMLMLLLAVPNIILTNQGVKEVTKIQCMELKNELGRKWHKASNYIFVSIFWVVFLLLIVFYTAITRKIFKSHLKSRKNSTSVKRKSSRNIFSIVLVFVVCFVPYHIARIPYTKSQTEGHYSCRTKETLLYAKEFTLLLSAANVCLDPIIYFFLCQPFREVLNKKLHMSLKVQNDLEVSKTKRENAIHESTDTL
Procedure, shortened: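 Whole-cell competitive binding: CHO cells expressing hP2Y14R (or HEK-293 cells expressing mP2Y14R) incubated with AlexaFluor488-labelled antagonist tracer at 20 nM. […] Ki derived by dividing IC50 by 1.72.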

[12] = Stability in simulated gastric fluid assessed as parent compound remaining after 120 mins; format: ADME; settings: simulated gi fluid, 2 h
Procedure, shortened: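 Incubation in simulated gastric or intestinal fluid; percent parent remaining read at 120 min.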

[13] = target: T3, Cytochrome P450 1A2 (Homo sapiens, UniProt P05177); test: Inhibition of CYP1A2 (unknown origin); format: ADME
T3 sequence (P05177 whole entry): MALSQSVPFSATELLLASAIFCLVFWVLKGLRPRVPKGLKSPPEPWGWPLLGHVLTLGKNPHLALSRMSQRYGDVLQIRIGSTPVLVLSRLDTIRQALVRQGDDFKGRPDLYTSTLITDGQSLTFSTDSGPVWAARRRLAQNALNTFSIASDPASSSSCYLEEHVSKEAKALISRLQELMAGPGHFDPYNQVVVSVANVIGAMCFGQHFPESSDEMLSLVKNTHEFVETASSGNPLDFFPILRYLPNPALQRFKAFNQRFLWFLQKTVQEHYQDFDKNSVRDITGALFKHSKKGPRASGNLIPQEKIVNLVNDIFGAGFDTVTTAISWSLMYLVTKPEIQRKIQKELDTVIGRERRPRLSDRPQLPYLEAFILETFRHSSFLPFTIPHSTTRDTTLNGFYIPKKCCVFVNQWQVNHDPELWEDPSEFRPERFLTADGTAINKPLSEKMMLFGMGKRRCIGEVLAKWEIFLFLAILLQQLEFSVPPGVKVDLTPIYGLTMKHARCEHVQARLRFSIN

[14] = tested on: Mus musculus; test: Anti-asthmatic activity against OVA/Aspergillus-sensitized protease-mediated C57BL/6J mouse model allergic asthma assessed as reduction in neutrophils in BAL fluid at 10 mg/kg,ip followed by 0.5 hrs OVA challenge and measured after 48 hrs; format: functional, organism-based; settings: time 48.5 hrs
[15] = Cmax in Wistar rat plasma at 3 mg/kg, ip and measured upto 24 hrs; format: ADME, organism-based; parameters: dose 3 mg/kg, time < 24 hrs, route ip
[16] = target: Cytochrome P450 2D6 (Homo sapiens, UniProt P10635); test: Inhibition of CYP2D6 (unknown origin); format: ADME
Sequence of Cytochrome P450 2D6 (P10635 whole entry): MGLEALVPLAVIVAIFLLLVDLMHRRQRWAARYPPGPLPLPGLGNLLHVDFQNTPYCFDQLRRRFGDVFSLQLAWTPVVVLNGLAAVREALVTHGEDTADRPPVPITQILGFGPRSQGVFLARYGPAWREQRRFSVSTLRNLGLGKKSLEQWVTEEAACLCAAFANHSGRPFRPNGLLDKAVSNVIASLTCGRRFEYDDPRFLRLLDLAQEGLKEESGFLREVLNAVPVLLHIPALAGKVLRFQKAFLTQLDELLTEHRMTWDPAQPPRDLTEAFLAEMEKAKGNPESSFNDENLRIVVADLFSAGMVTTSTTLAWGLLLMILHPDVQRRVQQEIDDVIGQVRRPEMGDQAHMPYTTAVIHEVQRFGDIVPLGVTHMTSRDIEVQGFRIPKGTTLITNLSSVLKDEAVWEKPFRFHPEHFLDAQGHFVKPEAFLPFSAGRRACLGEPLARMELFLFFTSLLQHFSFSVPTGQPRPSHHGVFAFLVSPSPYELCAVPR

[17] = Microsomal stability in human liver microsomes assessed as half life; format: ADME, Microsome
[18] = target: Cytochrome P450 2C19 (Homo sapiens, UniProt P33261); test: Inhibition of CYP2C19 (unknown origin); format: ADME
Sequence of Cytochrome P450 2C19 (P33261 whole entry): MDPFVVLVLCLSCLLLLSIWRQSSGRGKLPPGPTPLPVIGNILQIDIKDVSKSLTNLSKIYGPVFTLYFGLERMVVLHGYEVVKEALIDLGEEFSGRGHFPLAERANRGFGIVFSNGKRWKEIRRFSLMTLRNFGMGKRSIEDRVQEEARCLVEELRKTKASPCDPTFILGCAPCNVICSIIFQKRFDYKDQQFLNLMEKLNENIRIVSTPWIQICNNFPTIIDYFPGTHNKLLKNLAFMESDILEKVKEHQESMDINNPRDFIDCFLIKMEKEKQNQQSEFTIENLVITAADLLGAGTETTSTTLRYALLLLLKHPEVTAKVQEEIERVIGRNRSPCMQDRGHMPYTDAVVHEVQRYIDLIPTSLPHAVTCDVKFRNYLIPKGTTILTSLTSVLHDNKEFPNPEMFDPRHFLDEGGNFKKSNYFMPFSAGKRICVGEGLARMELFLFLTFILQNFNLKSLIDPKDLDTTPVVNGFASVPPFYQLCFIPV

[19] = tested on: HepG2; test: Cytotoxicity in human HepG2 cells assessed as reduction in cell viability; format: toxicity, cell-based
[20] = Half life in Wistar rat at 10 mg/kg, ip and measured upto 24 hrs; format: ADME, organism-based; settings: in vivo

Sequence of Cytochrome P450 2C9 (P11712 whole entry): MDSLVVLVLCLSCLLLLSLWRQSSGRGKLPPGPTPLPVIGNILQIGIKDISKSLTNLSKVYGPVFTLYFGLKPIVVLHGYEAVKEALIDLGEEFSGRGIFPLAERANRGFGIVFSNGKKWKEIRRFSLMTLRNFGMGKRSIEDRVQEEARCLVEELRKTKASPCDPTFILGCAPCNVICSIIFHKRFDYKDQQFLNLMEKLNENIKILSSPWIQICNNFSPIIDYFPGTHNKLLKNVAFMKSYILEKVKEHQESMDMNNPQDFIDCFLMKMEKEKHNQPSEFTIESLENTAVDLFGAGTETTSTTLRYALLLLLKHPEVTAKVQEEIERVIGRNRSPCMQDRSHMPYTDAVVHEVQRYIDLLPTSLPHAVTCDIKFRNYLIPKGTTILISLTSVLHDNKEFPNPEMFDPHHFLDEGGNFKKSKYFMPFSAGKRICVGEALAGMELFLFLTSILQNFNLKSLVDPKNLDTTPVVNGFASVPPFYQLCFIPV

Work on `O=C(O)c1cc(-c2ccc([C@]3(O)[C@@H]4CNC[C@H]3C4)cc2)c2ccc(-c3ccc(C(F)(F)F)cc3)cc2c1` yielded an IC50 [1] of over 30 µM, a Stability [2] of 100% and a Stability [3] of 91.1%. The Cmax [4] was 500 nM, the Activity [5] was “Active” and the Activity [6] was “Non-Toxic”. The Activity [7] was “inactive”, the Ki [8] was 0.00344 µM and the t1/2 [9] was 5.92 h. The Activity [10] was “Active”, the IC50 [11] was 0.0048 µM and the Stability [12] was 69.8%. The IC50 [13] was over 30 µM, the Activity [14] was “inactive” and the Cmax [15] was 1300 nM. The IC50 [16] was over 30 µM, the t1/2 [17] was over 6.67 h and the IC50 [18] was over 30 µM. It also gave an IC50 [19] of 32.6 µM and a t1/2 [20] of 4.15 h.
